# How the values were obtained:
# Chenopodium album = assay: Herbicidal activity against Chenopodium album assessed as growth inhibition at 150 g ai/ha using post-emergence protocol under greenhouse conditions measured 15 days after compound treatment; assay type: functional; details: 360 h, read-out: GI
# In short: (§1)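 Post-emergence greenhouse spray on pot-grown broadleaf weeds at the 2-leaf stage. Formulation concentrates were diluted with water. Soil was clay, pH 6.5, 1.6% organic matter, 37.3% clay particles, CEC 12.1 mol/kg. The rate was total active ingredient divided by pot surface area. Untreated seedlings and DMF-treated seedlings served as controls.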
# Echinochloa crus-galli = assay: Herbicidal activity against Echinochloa crus-galli (barnyard grass) assessed as growth inhibition at 150 g ai/ha using post-emergence protocol under greenhouse conditions measured 15 days after compound treatment; assay type: functional; details: 360 h, read-out: GI
# In short: (§2)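 Grass weeds were grown in pots in the greenhouse and sprayed post-emergence at the 1-leaf stage. The spray was formulation concentrate diluted in water. Soil was clay, pH 6.5, 1.6% organic matter, 37.3% clay particles, CEC 12.1 mol/kg. The g.ai/ha rate was active ingredient over pot surface area. Controls were untreated and DMF-treated seedlings.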
# Amaranthus retroflexus = assay: Herbicidal activity against Amaranthus retroflexus assessed as growth inhibition at 150 g ai/ha using post-emergence protocol under greenhouse conditions measured 15 days after compound treatment; assay type: functional; details: 360 h, read-out: GI; in short: as §1
# Digitaria sanguinalis = assay: Herbicidal activity against Digitaria sanguinalis (hairy crabgrass) assessed as growth inhibition at 150 g ai/ha using post-emergence protocol under greenhouse conditions measured 15 days after compound treatment; assay type: functional; details: 360 h, read-out: GI; in short: as §2
# Brassica juncea = assay: Herbicidal activity against Brassica juncea assessed as growth inhibition at 150 g ai/ha using post-emergence protocol under greenhouse conditions measured 15 days after compound treatment; assay type: functional; details: 360 h, read-out: GI; in short: as §1
# [1] = target: T1, Protoporphyrinogen oxidase (Homo sapiens, UniProt P50336); assay: Inhibition of Homo sapiens (human) protoporphyrinogen oxidase; details: read-out: Ki
# T1 sequence (P50336 whole entry): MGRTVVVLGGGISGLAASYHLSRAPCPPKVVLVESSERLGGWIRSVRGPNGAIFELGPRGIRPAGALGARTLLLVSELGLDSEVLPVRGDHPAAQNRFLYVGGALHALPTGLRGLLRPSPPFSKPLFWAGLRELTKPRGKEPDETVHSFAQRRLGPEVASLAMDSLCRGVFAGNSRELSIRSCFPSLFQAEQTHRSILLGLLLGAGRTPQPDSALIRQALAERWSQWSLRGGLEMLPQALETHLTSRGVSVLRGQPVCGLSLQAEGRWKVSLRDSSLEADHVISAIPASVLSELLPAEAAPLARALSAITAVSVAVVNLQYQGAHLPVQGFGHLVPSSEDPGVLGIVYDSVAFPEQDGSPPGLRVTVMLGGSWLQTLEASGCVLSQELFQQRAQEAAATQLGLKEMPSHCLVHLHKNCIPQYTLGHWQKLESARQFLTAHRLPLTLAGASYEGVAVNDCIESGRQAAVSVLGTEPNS
# Setaria viridis = assay: Herbicidal activity against Setaria viridis assessed as growth inhibition at 150 g ai/ha using post-emergence protocol under greenhouse conditions measured 15 days after compound treatment; assay type: functional; details: 360 h, read-out: GI; in short: as §2
# Eclipta prostrata = assay: Herbicidal activity against Eclipta prostrata assessed as growth inhibition at 150 g ai/ha using post-emergence protocol under greenhouse conditions measured 15 days after compound treatment; assay type: functional; details: 360 h, read-out: GI; in short: as §1
Ki [1],Structure (SMILES),inhibition of growth at 150 g/ha (Chenopodium album),inhibition of growth at 150 g/ha (Echinochloa crus-galli),inhibition of growth at 150 g/ha (Amaranthus retroflexus),inhibition of growth at 150 g/ha (Digitaria sanguinalis),inhibition of growth at 150 g/ha (Brassica juncea),inhibition of growth at 150 g/ha (Setaria viridis),inhibition of growth at 150 g/ha (Eclipta prostrata)
48.1 µM,CCOC(=O)C(C)Oc1cc(N2C(=O)C3CCCCC3C2O)c(F)cc1Cl (configuration not stated),< 50%,< 50%,< 50%,< 50%,< 50%,< 50%,< 50%
0.69 µM,CC(C)Oc1cc(N2CC3=C(CCCC3)C2=O)c(F)cc1Cl,> 80%,< 50%,100%,< 50%,> 80%,50%,> 80%
7.45 µM,C=CCOc1cc(N2C(=O)C3=C(CCCC3)C2O)c(Cl)cc1Cl (configuration not stated),50%,< 50%,50%,< 50%,50%,< 50%,50%
0.78 µM,O=C1C2=C(CCCC2)C(O)N1c1cc(OCc2cccc(F)c2)c(Cl)cc1F (configuration not stated),50%,< 50%,> 80%,50%,50%,< 50%,50%
131 µM,COc1cc(N2C(=O)C3CCCCC3C2O)c(F)cc1Cl (configuration not stated),< 50%,< 50%,< 50%,< 50%,< 50%,< 50%,< 50%
41.4 µM,C=CCOC1C2=C(CCCC2)C(=O)N1c1cc(O)c(Br)cc1F (configuration not stated),50%,50%,50%,50%,< 50%,< 50%,50%
66.6 µM,C=CCOC1C2=C(CCCC2)C(=O)N1c1cc(OCc2cccc(Cl)c2)c(Cl)cc1F (configuration not stated),< 50%,< 50%,> 80%,50%,< 50%,< 50%,50%
27.6 µM,Nc1cc(N2CC3=C(CCCC3)C2=O)ccc1Cl,< 50%,< 50%,< 50%,< 50%,< 50%,< 50%,< 50%
124 µM,CCOC(=O)COc1cc(N2C(=O)C3CCCCC3C2O)c(F)cc1Cl (configuration not stated),< 50%,< 50%,< 50%,< 50%,< 50%,< 50%,< 50%
